Experimental data published in ChEMBL document CHEMBL1146217, “Growth inhibition of Mycobacterium bovis, Mycobacterium tuberculosis and Mycobacterium avium in vitro: effect of 1-beta-D-2'-arabinofuranosyl and 1-(2'-deoxy-2'-fluoro-beta-D-2'-ribofuranosyl) pyrimidine nucleoside analogs” (J Med Chem, 2007).
≈ marks a conversion by molar mass, not a printed value.

Columns and labels:
Mycobacterium avium [1] = assay: Antimycobacterial activity against Mycobacterium avium ATCC 25291 at 100 ug/mL by microplate Alamar blue assay; type: functional
Summary of the method: (§1)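 MABA with M. bovis BCG, M. tuberculosis H37Ra or M. avium ATCC 25291. DMSO stocks (10 mg/mL) diluted in 7H9GC; final inoculum 2.5 × 10⁵ CFU/mL. Incubated 6 days, then alamar blue plus Tween 80 added and read by fluorescence after about 24 h. […]. Tested in triplicate at 100, 50, 10 and 1 µg/mL; two experiments, mean reported.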

Mycobacterium avium [2] = assay: Antimycobacterial activity against Mycobacterium avium ATCC 25291 at 50 ug/mL by microplate Alamar blue assay; type: functional; summary of the method: as §1
[3] = tested on: Mycobacterium tuberculosis; assay: Antimycobacterial activity against Mycobacterium tuberculosis H37Ra at 10 ug/mL by microplate Alamar blue assay; type: functional; summary of the method: as §1
[4] = tested on: Mycobacterium tuberculosis; assay: Antimycobacterial activity against Mycobacterium tuberculosis H37Ra at 100 ug/mL by microplate Alamar blue assay; type: functional; summary of the method: as §1
Mycobacterium avium [5] = assay: Antimycobacterial activity against Mycobacterium avium ATCC 25291 by microplate Alamar blue assay; type: functional
Summary of the method: (§2)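 Same alamar blue microplate setup (7H9GC, 2.5 × 10⁵ CFU/mL, 6 days, then dye read after about 24 h), using 2-fold compound dilutions. MIC90 is the lowest concentration giving about 90% inhibition relative to bacteria-only wells after background subtraction. Visual MIC is the lowest concentration preventing the blue-to-pink change.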

[6] = tested on: Mycobacterium tuberculosis; assay: Antimycobacterial activity against Mycobacterium tuberculosis H37Ra by microplate Alamar blue assay; type: functional; summary of the method: as §2
[7] = Toxicity against human foreskin fibroblast cells after 3 days by MTT test; type: cell-based
Summary of the method: (§3)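 MTT viability assay. Vero or HFF cells seeded at 2.5 × 10⁵ cells/well and left to attach 6-8 h. Exposed to compound at 100, 50, 25, 12.5, 6.3 and 1.5 µg/mL for 3 days at 37 °C, with a DMSO control. MTT added for 4 h, then solubilized overnight; absorbance read at 560-650 nm.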

[8] = tested on: Mycobacterium tuberculosis; assay: Antimycobacterial activity against Mycobacterium tuberculosis H37Ra at 1ug/mL by microplate Alamar blue assay; type: functional; summary of the method: as §1
Vero = assay: Toxicity against Vero cells after 3 days by MTT test; type: cell-based; conditions: chlorocebus sabaeus, 72 h; summary of the method: as §3
[9] = tested on: Mycobacterium tuberculosis; assay: Antimycobacterial activity against Mycobacterium tuberculosis H37Ra at 50 ug/mL by microplate Alamar blue assay; type: functional; summary of the method: as §1
Proteus vulgaris = assay: Antibacterial activity against Proteus vulgaris ATCC 49132 after 16 to 20 hrs by broth microdilution method; type: functional
Summary of the method: (§4)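 Broth microdilution MIC. Exponentially growing bacteria diluted in sterile liquid medium to a final inoculum of 1 × 10⁴ CFU/mL. Cultured with compound dilutions for 16-20 h; compounds tested at 100, 50, 10 and 1 µg/mL. MIC taken as the concentration giving 100% inhibition of bacterial growth.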

Bacillus subtilis = assay: Antibacterial activity against Bacillus subtilis ATCC 6633 after 16 to 20 hrs by broth microdilution method; type: functional; conditions: Bacillus subtilis, ATCC 6633; summary of the method: as §4
Streptococcus pneumoniae = assay: Antibacterial activity Streptococcus pneumoniae ATCC 49619 after 16 to 20 hrs by broth microdilution method; type: functional; conditions: for MIC: Streptococcus pneumoniae, ATCC 49619; summary of the method: as §4
Escherichia coli = assay: Antibacterial activity against Escherichia coli ATCC 25922 after 16 to 20 hrs by broth microdilution method; type: functional; conditions: Escherichia coli, ATCC 25922; summary of the method: as §4
Staphylococcus aureus = assay: Antibacterial activity against Staphylococcus aureus ATCC 25923 after 16 to 20 hrs by broth microdilution method; type: functional; conditions: for MIC: Staphylococcus aureus, ATCC 25923; summary of the method: as §4
Streptococcus pyogenes = assay: Antibacterial activity Streptococcus pyogenes ATCC 19615 after 16 to 20 hrs by broth microdilution method; type: functional; conditions: for MIC: Streptococcus pyogenes, ATCC 19615; summary of the method: as §4
Pseudomonas aeruginosa = assay: Antibacterial activity against Pseudomonas aeruginosa […] after 16 to 20 hrs by broth microdilution method; type: functional; conditions: Pseudomonas aeruginosa, ATCC 13048; summary of the method: as §4
Salmonella typhimurium = assay: Antibacterial activity against Salmonella Typhimurium after 16 to 20 hrs by broth microdilution method; type: functional, Salmonella enterica subsp. enterica serovar Typhimurium; conditions: Salmonella enterica; summary of the method: as §4
[10] = tested on: Staphylococcus epidermidis; assay: Antibacterial activity against Staphylococcus epidermidis ATCC 14990 after 16 to 20 hrs by broth microdilution method; type: functional; conditions: for MIC: Staphylococcus epidermidis, ATCC 14990; summary of the method: as §4
Listeria monocytogenes = assay: Antibacterial activity Listeria monocytogenes ATCC 15313 after 16 to 20 hrs by broth microdilution method; type: functional; conditions: for MIC: Listeria monocytogenes, ATCC 15313; summary of the method: as §4
Klebsiella aerogenes = assay: Antibacterial activity against Enterobacter aerogenes after 16 to 20 hrs by broth microdilution method; type: functional; conditions: Klebsiella aerogenes; summary of the method: as §4
Enterococcus faecalis = assay: Antibacterial activity Enterococcus faecalis ATCC 29212 after 16 to 20 hrs by broth microdilution method; type: functional; conditions: for MIC: Enterococcus faecalis, ATCC 29212; summary of the method: as §4

## CCCCCCCCCCC#Cc1cn([C@@H]2O[C@H](CO)[C@@H](O)[C@@H]2O)c(=O)[nH]c1=O
Mycobacterium avium [1]
  inhibition at 100 µg/mL: 100%
Mycobacterium avium [2]
  inhibition at 50 µg/mL: 55%
[3]
  inhibition at 10 µg/mL: 100%
[4]
  inhibition at 100 µg/mL: 100%
Mycobacterium avium [5]
  MIC90: 50 µg/mL (≈ 122 µM)
[6]
  MIC90: 1 µg/mL (≈ 2.45 µM)
[7]
  CC50 at 72 h: > 100 µg/mL
[8]
  inhibition at 1 µg/mL: 75%
Vero
  CC10: > 100 µg/mL
[9]
  inhibition at 50 µg/mL: 100%

## CCCCCCCCCCCC#Cc1cn([C@@H]2O[C@H](CO)[C@@H](O)[C@@H]2O)c(=O)[nH]c1=O
Mycobacterium avium [1]
  inhibition at 100 µg/mL: 25%
[3]
  inhibition at 10 µg/mL: 50%
[4]
  inhibition at 100 µg/mL: 100%
[6]
  MIC90: 10 µg/mL (≈ 23.7 µM)
[7]
  CC50 at 72 h: > 100 µg/mL
Vero
  CC10: > 100 µg/mL
[9]
  inhibition at 50 µg/mL: 100%

## O=c1[nH]c(=O)n([C@@H]2O[C@H](CO)[C@@H](O)[C@H]2F)cc1Cl
Mycobacterium avium [1]
  inhibition at 100 µg/mL: 0%
[4]
  inhibition at 100 µg/mL: 20%

## Cc1cn([C@@H]2O[C@H](CO)[C@@H](O)[C@H]2F)c(=O)[nH]c1=S
Mycobacterium avium [1]
  inhibition at 100 µg/mL: 0%
[4]
  inhibition at 100 µg/mL: 25%

## O=c1[nH]c(=O)n([C@@H]2O[C@H](CO)[C@@H](O)[C@@H]2O)cc1C(O)C(Cl)Cl (some centres undefined)
Mycobacterium avium [1]
  inhibition at 100 µg/mL: 0%
[4]
  inhibition at 100 µg/mL: 0%

## O=c1[nH]c(=O)n([C@@H]2O[C@H](CO)[C@@H](O)[C@@H]2O)cc1C(O)CI (some centres undefined)
Mycobacterium avium [1]
  inhibition at 100 µg/mL: 0%
[4]
  inhibition at 100 µg/mL: 0%

## O=C(O)C(I)C(O)c1cn([C@@H]2O[C@H](CO)[C@@H](O)[C@H]2F)c(=O)[nH]c1=O (some centres undefined)
Mycobacterium avium [1]
  inhibition at 100 µg/mL: 0%
[4]
  inhibition at 100 µg/mL: 0%

## O=c1[nH]c(=O)n([C@@H]2O[C@H](CO)[C@@H](O)[C@@H]2O)cc1Cl
Mycobacterium avium [1]
  inhibition at 100 µg/mL: 0%
[4]
  inhibition at 100 µg/mL: 0%

## O=c1[nH]c(=S)ccn1[C@@H]1O[C@H](CO)[C@@H](O)[C@@H]1O
Mycobacterium avium [1]
  inhibition at 100 µg/mL: 0%
[4]
  inhibition at 100 µg/mL: 0%

## CCCCCC#Cc1cn([C@@H]2O[C@H](CO)[C@@H](O)[C@H]2F)c(=O)[nH]c1=O
Mycobacterium avium [1]
  inhibition at 100 µg/mL: 0%
[4]
  inhibition at 100 µg/mL: 50%
[7]
  CC50 at 72 h: > 100 µg/mL
Vero
  CC10: > 100 µg/mL

## O=c1[nH]c(=S)ccn1[C@@H]1O[C@H](CO)[C@@H](O)[C@H]1F
Mycobacterium avium [1]
  inhibition at 100 µg/mL: 0%
[4]
  inhibition at 100 µg/mL: 25%

## CCOC(=O)/C=C/c1cn([C@@H]2O[C@H](CO)[C@@H](O)[C@@H]2O)c(=O)[nH]c1=O
Mycobacterium avium [1]
  inhibition at 100 µg/mL: 0%
[4]
  inhibition at 100 µg/mL: 0%

## CCCCCCCCC#Cc1cn([C@@H]2O[C@H](CO)[C@@H](O)[C@H]2F)c(=O)[nH]c1=O
Proteus vulgaris
  MIC: > 100 µg/mL
Mycobacterium avium [1]
  inhibition at 100 µg/mL: 50%
[3]
  inhibition at 10 µg/mL: 50%
Bacillus subtilis
  MIC: > 100 µg/mL
[4]
  inhibition at 100 µg/mL: 100%
Streptococcus pneumoniae
  Inhibition: 100%
  MIC: 100 µg/mL (≈ 261 µM)
Escherichia coli
  MIC: > 100 µg/mL
Staphylococcus aureus
  Inhibition: 100%
  MIC: 100 µg/mL (≈ 261 µM)
Streptococcus pyogenes
  Inhibition: 100%
  MIC: 100 µg/mL (≈ 261 µM)
[6]
  MIC90: 50 µg/mL (≈ 131 µM)
Pseudomonas aeruginosa
  MIC: > 100 µg/mL
[7]
  CC50 at 72 h: > 100 µg/mL
[8]
  inhibition at 1 µg/mL: 25%
Salmonella typhimurium
  MIC: > 100 µg/mL
Vero
  CC10: > 100 µg/mL
[9]
  inhibition at 50 µg/mL: 100%
[10]
  Inhibition: 100%
  MIC: 100 µg/mL (≈ 261 µM)
Listeria monocytogenes
  Inhibition: 100%
  MIC: 100 µg/mL (≈ 261 µM)
Klebsiella aerogenes
  MIC: > 100 µg/mL
Enterococcus faecalis
  Inhibition: 100%
  MIC: 100 µg/mL (≈ 261 µM)

## O=C(O)/C=C/c1cn([C@@H]2O[C@H](CO)[C@@H](O)[C@H]2F)c(=O)[nH]c1=O
Mycobacterium avium [1]
  inhibition at 100 µg/mL: 0%
[4]
  inhibition at 100 µg/mL: 0%

## NNC(=O)c1ccncc1 [ISONIAZID]
Proteus vulgaris
  MIC: > 100 µg/mL
Bacillus subtilis
  MIC: > 100 µg/mL
Streptococcus pneumoniae
  MIC: > 100 µg/mL
Escherichia coli
  MIC: > 100 µg/mL
Staphylococcus aureus
  MIC: > 100 µg/mL
Streptococcus pyogenes
  MIC: > 100 µg/mL
Pseudomonas aeruginosa
  MIC: > 100 µg/mL
Salmonella typhimurium
  MIC: > 100 µg/mL
[10]
  MIC: > 100 µg/mL
Listeria monocytogenes
  MIC: > 100 µg/mL
Klebsiella aerogenes
  MIC: > 100 µg/mL
Enterococcus faecalis
  MIC: > 100 µg/mL
